Bioassay records deposited in PubChem by several laboratories.
Most compounds without a hit are left out; they make up all but 3.1% or so of the library.
HCV core dimer = blocks dimerization of HCV core protein; TR-FRET GST/Flag-core106 dimerization, 1536-well; inhibition, % at 5 µM; 300,000 compounds, 0.33% hits; AID 1899;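 active = inhibition above the mean of all tested compounds plus 3 SD, set per screening campaign, cut at about 45% in these data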
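Assay system – GST-tagged and Flag-tagged HCV core protein residues 1-106 · Quantity – core106 proteins, GST 13.5 nM and Flag 17 nM · Benchmarks – unlabelled core106 and no-GST-core106 wells · Read-out basis – percent inhibition of core106 dimerization signal · Detection – time-resolved FRET, ex 340 nm, em 617 and 671 nm · Schedule – 4 h at 22.5 °C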
NS3 helicase inh = blocks Hepatitis C virus NS3 helicase unwinding. NS3 helicase DNA unwinding, Cy5 molecular beacon fluorescence. inhibition, % at 10.9 µM. 290,000 compounds, 0.56% hits. AID 1800;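 active = inhibition above the mean of all tested compounds plus 3 SD, set per campaign, cut at about 35% in these data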;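 also: 0% = DMSO wells and 100% = thioflavine S control wells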
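System: Hepatitis C virus NS3 helicase domain fragment enzyme | Reagent: Annealed dual-labelled DNA beacon duplex, ATP-started | Compound dosing: 10.9 µM single point, 0.8% DMSO | Incubation: 1 h reaction at 25 °C, ATP-initiated | Technique: Cy5 fluorescence | Evaluation: Percent inhibition from t60/t0 fluorescence ratio | Benchmarks: Low DMSO, high thioflavine S at 110 µM | Replication: Singlicate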
SUMO HTRF inh = SUMOylation inhibition; P63279; HTRF SUMOylation assay, SAE1/SAE2 + UBC9, in vitro; inhibition, % at 35 µM; 290,000 compounds, 0.36% hits; AID 2006; in the data active = inhibition above about 50%, passing the limit was not always enough
Target sequence (P63279 whole entry, looked up): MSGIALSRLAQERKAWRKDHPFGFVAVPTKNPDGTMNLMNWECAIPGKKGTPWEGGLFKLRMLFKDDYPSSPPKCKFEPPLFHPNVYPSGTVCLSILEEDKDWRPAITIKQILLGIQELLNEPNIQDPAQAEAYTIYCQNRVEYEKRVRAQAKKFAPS
PHOSPHO1 block = PHOSPHO1 (human) inhibition. Q8TCT1. recombinant PHOSPHO1, absorbance phosphatase assay. inhibition, % at 13.3 µM. 290,000 compounds, 1.1% hits. AID 1565; in the data active = inhibition above about 60%
Target sequence (Q8TCT1 whole entry, looked up): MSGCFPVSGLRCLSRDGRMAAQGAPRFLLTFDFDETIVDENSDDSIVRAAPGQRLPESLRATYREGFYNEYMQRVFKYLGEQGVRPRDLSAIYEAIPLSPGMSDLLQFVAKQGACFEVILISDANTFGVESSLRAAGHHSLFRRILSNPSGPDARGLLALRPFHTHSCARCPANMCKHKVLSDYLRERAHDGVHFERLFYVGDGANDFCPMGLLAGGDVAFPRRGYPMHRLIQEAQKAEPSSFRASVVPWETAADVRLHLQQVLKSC
IMP-1 inh = inhibitors of Pseudomonas aeruginosa IMP-1 metallo-beta-lactamase; 290,000 compounds, 0.45% hits; inhibition, % at 5.6 µM; purified IMP-1, nitrocefin hydrolysis, epi-absorbance fluorescence;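 active = inhibition above the mean plus 3 SD of all compounds in the same screening run, cut at about 4.5% in these data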;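 also: 0% = IMP-1 with DMSO and 100% = DMSO wells lacking enzyme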
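Material – recombinant IMP-1 enzyme, purified · Amount – IMP-1 0.2 nM before substrate addition · Medium – HEPES buffer pH 7.1 with ZnSO4 and Brij 35 · Timing – 25 °C, 15 min preincubation, 25 min reaction · Measured by – plate fluorescence quenching by hydrolysis product, ex 480/em 530 nm · Read-out – percent enzyme inhibition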
VIM-2 inh = inhibitors of Pseudomonas aeruginosa VIM-2 metallo-beta-lactamase; purified VIM-2, nitrocefin hydrolysis, epi-absorbance fluorescence; inhibition, % at 5.6 µM; 290,000 compounds, 0.89% hits; AID 1527;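 active = inhibition above the mean of all tested compounds plus 3 SD, cutoff set per screening run, cut at about 7.5% in these data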;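 also: red hydrolysis product quenches plate fluorescence so inhibitors raise well fluorescence; 0% = enzyme with DMSO and 100% = DMSO without enzyme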
NS3 helicase cf = HCV NS3 helicase inhibition, confirmation assay. shares compounds with NS3 helicase inh. NS3 helicase DNA unwinding, Cy5 molecular beacon fluorescence. inhibition, % at 10.9 µM. 1,600 compounds, 31% hits;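 active = inhibition above the mean of all tested compounds plus 3 SD, cutoff set per campaign, cut at about 36% in these data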
DNA FID counter = displaces DNA intercalator in HCV helicase counter-screen | 1,600 compounds, 4% hits | inhibition, % at 7.9 µM | shares compounds with NS3 helicase inh | DNA fluorescent intercalator displacement, fluorescence | AID 1945; in the data active = inhibition above about 37%;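 also: 0% = vehicle and 100% = reference compound; higher means more displacement of ethidium bromide from the DNA hairpin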
DNA FID DR = displaces fluorescent intercalator from DNA, HCV helicase counter-screen | shares compounds with NS3 helicase inh | fluorescent intercalator displacement from DNA, fluorescence | IC50, µM | 120 tested, under 10 active | AID 2172; call rule not given here
The depositor's hits bear a star; x = no result shown.

SMILES	HCV core dimer	NS3 helicase inh	SUMO HTRF inh	PHOSPHO1 block	IMP-1 inh	VIM-2 inh	NS3 helicase cf	DNA FID counter	others
COC(=O)N/N=C/c1cc(C)n(-c2ccc(F)cc2)c1C	-4.3	42.2*	10.6	-17.9	-4.4	-2.2	-4.5	15.2
CCCN1CCN(CCCNC(=O)C(CC)n2nc(C)n3c(cc4occc43)c2=O)CC1 (stereo unspecified)	5.7	3.5	2.4	34.4	-1.5	-1.5	x	x
Oc1c(Br)cc(Br)cc1/C=N/Nc1ccc(Cl)nn1	-3.1	41.3*	12.3	24.1	-2.5	-7.1	-21.0	5.5
CCOc1ccc(-n2c(C)cc(/C=C3/C(=N)N4C(=NC3=O)SN=C4S(C)(=O)=O)c2C)cc1	29.1	37.9*	22.0	3.3	-1.1	-2.9	83.7*	-8.9
CCOC(=O)CCSc1nc(-c2ccc3c(c2)OCO3)cc(C(F)(F)F)c1C#N	-1.9	-4.4	1.6	18.2	-2.6	-2.1	x	x
Cc1ccc(S(=O)(=O)Nc2nc3ccccc3nc2NCc2ccco2)cc1	2.4	36.0*	3.2	34.7	-1.8	1.4	39.6*	-1.3
COc1ccc(Br)cc1C1Nc2cccc3cccc(c23)N1	45.1	96.9*	21.6	7.8	0.9	1.6	-28.3	27.5
CCN(CC)CC(O)c1cccn1-c1ccc(CNC(=O)NC(C)C)cc1 (stereo unspecified)	-8.5	38.6*	15.5	28.2	-2.4	-1.1	-16.0	-0.1
O=C1CC(c2ccc(Cl)cc2)CC(=O)C1CS(=O)(=O)c1ccccc1 (stereo unspecified)	6.1	36.2*	-7.9	24.1	-2.9	-1.2	69.6*	-13.7
CC(C)(C)c1ccc(C2C(C(=O)c3ccco3)=C(O)C(=O)N2CC2CCCO2)cc1 (stereo unspecified)	8.8	37.5*	-7.0	35.1	-2.7	-0.9	9.5	-12.9
O=C1c2ccccc2-c2ncnc3cccc1c23	x	3.6	x	x	-4.9	-2.1	x	x
O=C1CC(=O)c2c1cccc2[N+](=O)[O-]	x	36.7*	26.8	-135.4	1.3	-1.7	90.3*	15.6
CCOC(=O)/C=c1\s/c(=C(\C#N)C(=O)OCC)n(-c2ccccc2)c1=O	10.5	57.3*	9.6	13.5	1.3	1.8	-8.6	-9.8
CCCNC(=O)COC(=O)c1ccc(Cl)c(S(=O)(=O)N2CCCC2)c1	-7.9	-5.2	-1.4	9.4	-2.3	-4.6	x	x
Cc1cc(-c2csc(NC(=O)c3ccc(=O)[nH]c3)n2)c(C)n1Cc1ccccc1	55.0*	73.9*	59.0	-126.9	-2.6	-5.3	21.4	3.8
CSc1sc(-c2ccnc(SCC(=O)C(C)(C)C)n2)c2c1C(=O)CC(C)(C)C2	8.3	56.4*	14.8	17.7	13.6*	3.6	-8.7	-20.9
CCCCCCCCCc1nc2sc3c(c2c(=O)n1NC(=O)c1ccccc1[N+](=O)[O-])CC(C)(C)OC3	21.9	37.4*	-28.3	19.2	-0.8	-5.1	50.1*	3.6	DNA FID DR=>79.4
C#CCOCCOCCOCCNc1nc(N2CCN(C(=O)[C@H]([C@@H](C)CC)n3cc([C@@H](N)CC(C)C)nn3)CC2)nc(N2CCN(C(=O)[C@H](Cc3cc4ccccc4[nH]3)n3cc([C@@H](N)CC(C)C)nn3)CC2)n1	x	x	-17.8	17.7	x	x	x	x
CCCOc1ccc2ccccc2c1/C=C1\SC(=O)NC1=O	9.8	36.4*	15.9	28.7	-0.3	-0.2	30.3	-21.0
CC1CCN(C(=O)CCC(=O)Nc2nnc(C(F)(F)F)s2)CC1	4.2	-3.6	8.1	32.4	-2.2	-1.8	x	x
CC(=O)c1sc(C(=O)O)c(-c2ccco2)c1-c1ccco1	-3.7	52.0*	27.5	38.6	1.7	-0.8	35.7	39.0*
Cn1cccc1CC(=O)NNC(=S)Nc1ccc(Cl)cc1	-9.3	36.4*	-14.2	29.8	-2.8	-4.0	-8.7	9.7
Nc1ccc(O)cc1C(=O)OCC(=O)c1ccc(C2CCCCC2)cc1	10.8	59.1*	65.2	14.4	-1.6	-4.8	-1.4	16.1
COc1ccc(N2CCN(C(=O)c3cc(=O)c4cc(C)c(C)cc4o3)CC2)cc1	2.1	-9.9	8.0	20.3	-2.6	-2.2	x	x
O=C1/C(=C/c2ccc(Cl)cc2)SC(=S)N1CCC(=O)N1CCCCC1CCO (stereo unspecified)	18.9	-13.3	12.8	-0.7	-0.8	-4.1	x	x
SMILES	HCV core dimer	NS3 helicase inh	SUMO HTRF inh	PHOSPHO1 block	IMP-1 inh	VIM-2 inh	NS3 helicase cf	DNA FID counter	others
COc1ccc(C(=O)CN2Cc3ccccc3C2=N)cc1	8.3	-6.1	-3.8	31.6	-2.8	-2.2	x	x
Cc1cc(C)c(C(=O)CSc2nnc(-c3ccccc3Br)o2)cc1C	x	38.9*	-41.8	2.9	-4.0	-3.0	0.5	2.8
O=[N+]([O-])/C(C=Nc1ccccc1O)=C\Nc1ccccc1O	x	38.3*	35.3	7.8	-4.2	-2.6	-8.8	18.9
NC(=O)Cn1nnc(-c2ccc(NC(=O)c3ccc(F)cc3)cc2)n1	-5.6	5.0	20.7	31.7	-1.8	-1.6	x	x
Cc1cc2nc3ccc(=[N+](C)C)cc-3sc2cc1N	x	57.7*	-316.5	3.1	-0.1	5.6	77.6*	107.0*
COc1ccccc1OCCCOc1cccc(/C=C2\SC(=O)NC2=O)c1	11.5	44.2*	28.4	13.9	-5.6	-3.7	68.1*	-9.1	DNA FID DR=>79.4
COC(=O)c1c(-c2c(Cl)cccc2Cl)noc1NC(=O)NN1CCCCC1	3.8	-4.7	19.5	34.2	-1.4	-4.2	x	x
COc1ccc(C(=O)[C@H]2[C@H]3C(=O)N(c4ccc(C)cc4)C(=O)[C@H]3C3C=CC=NN32)cc1 (stereo partly specified)	37.0	59.9*	-28.5	18.8	-0.8	0.9	-16.5	-18.6
Cc1ccc(C)c(C(C)NC(=O)c2ccc(Br)o2)c1 (stereo unspecified)	1.6	-1.0	1.6	24.7	-1.5	-1.4	x	x
COc1ccc(C2CC(=O)C(CS(=O)(=O)c3ccccc3)C(=O)C2)cc1 (stereo unspecified)	-2.0	42.7*	7.1	27.2	-2.9	-2.2	-4.7	-35.5
Cc1ccc2cc(C(c3nnnn3C3CCCC3)N(Cc3ccccc3)Cc3ccco3)c(=O)[nH]c2c1 (stereo unspecified)	17.0	3.8	6.0	33.8	-1.9	0.1	x	x
O=C1OC(c2ccc(F)cc2)=C/C1=C\c1ccc([N+](=O)[O-])o1	8.1	44.5*	51.5*	-7.3	-1.4	-3.4	42.2*	19.3
CCNCc1cc(Br)c(OCC(=O)Nc2ccccc2)c(OC)c1	-1.8	-23.2	9.0	-3.5	-1.7	2.0	x	x
Cn1c(=O)[nH]c(=O)c2c1nc(NCCCn1ccnc1)n2Cc1ccccc1	-5.5	6.2	9.5	19.9	-3.0	0.6	x	x
